TCR-CD3 inh: inhibitors of human TCR-CD3 interaction, primary screen, biochemical, fluorescence, TAMRA-labeled TCR probe | T-cell receptor (TCR) | inhibition, % at 9.4 µM | hit rate 0.37% among 360,000; in the data active = inhibition above about 19%;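 note: recombinant mutant TCR 2C K166C tagged with TAMRA read by polarization; 0% = receptor in buffer alone and 100% = receptor with positive control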
pPAFAH inh: pPAFAH enzyme inhibitors, primary screen, biochemical, fluorescence polarization, human; recombinant pPAFAH, FP-rhodamine probe fluorescence polarization; AID 463082, 2010; inhibition, % at 3.39 µM; hit rate 1.5% among 330,000; Platelet-activating factor acetylhydrolase (Homo sapiens), Q13093;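 active = inhibition above the mean inhibition across the screen plus 3 SD, cut at about 25% in these data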;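 note: inhibitors block binding of the rhodamine activity-based probe so polarization drops; 0% = enzyme with DMSO and 100% = wells lacking pPAFAH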
mABHD4 FP: ABHD4 inhibitors, primary screen, biochemical, fluorescence polarization, mouse; (Lyso)-N-acylphosphatidylethanolamine lipase (Mus musculus), Q8VD66; purified mABHD4, FP-Rh probe fluorescence polarization; inhibition, % at 8.92 µM; hit rate 0.54% among 370,000; AID 720543, 2013;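 active = inhibition exceeding the mean over every tested compound plus 3 SD, cut at about 30% in these data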;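 note: 0% = plate median of compound wells and 100% = S159A mutant with DMSO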
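system = mouse ABHD4 enzyme, wild type | medium = HEPES pH 7.0, NaCl, Pluronic buffer | also added = FP-Rh probe | incubation = Enzyme–compound pre-incubation 45 min, then probe 60 min, both 25 °C | technique = fluorescence polarization, excitation 525 nm, emission 598 nm, BODIPY TMR filters | controls = S159A mutant high control, sample median low control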
SIAE primary: human SIAE inhibitors, primary screen, biochemical, fluorescence polarization, FP-Rh probe, 1536-well HTS | Sialate O-acetylesterase (Homo sapiens), Q9HAT2 | SIAE FP-Rh probe binding | inhibition, % at 9.66 µM | hit rate 0.69% among 370,000 | AID 1053197, 2014;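 active = inhibition above a cutoff: mean of compounds within the control limits plus 3 SD of those, cut at about 17% in these data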;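 note: 0% = plate median of compound wells and 100% = probe without SIAE protein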
Target sequence (Q9HAT2 whole entry, looked up): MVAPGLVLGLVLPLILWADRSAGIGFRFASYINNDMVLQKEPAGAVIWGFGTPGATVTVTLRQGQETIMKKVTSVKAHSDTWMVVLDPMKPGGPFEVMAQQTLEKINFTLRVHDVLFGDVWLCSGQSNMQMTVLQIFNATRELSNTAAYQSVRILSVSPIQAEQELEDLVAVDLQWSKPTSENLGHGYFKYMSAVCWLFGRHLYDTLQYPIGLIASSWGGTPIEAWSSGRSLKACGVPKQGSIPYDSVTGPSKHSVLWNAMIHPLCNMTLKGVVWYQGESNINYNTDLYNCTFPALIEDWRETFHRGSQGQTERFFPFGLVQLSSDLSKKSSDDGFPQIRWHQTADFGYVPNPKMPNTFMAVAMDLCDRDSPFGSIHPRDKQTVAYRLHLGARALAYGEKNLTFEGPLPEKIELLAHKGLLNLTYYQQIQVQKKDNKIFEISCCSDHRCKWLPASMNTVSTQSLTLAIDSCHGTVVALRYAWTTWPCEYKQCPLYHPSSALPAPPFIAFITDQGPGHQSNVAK
HTRA1 inh: HTRA1 serine protease inhibitors, primary screen, biochemical, fluorescence polarization, HTS | Q92743 | recombinant HTRA1, FP-rhodamine activity-based probe | inhibition, % at 5.96 µM | hit rate 0.5% among 340,000 | AID 504803, 2011; in the data active = inhibition above about 36%;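 note: 0% = enzyme with DMSO and 100% = wells lacking enzyme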
pPAFAH confirm: pPAFAH (PLA2G7) enzyme inhibitors, confirmation, biochemical, fluorescence polarization, human; shares compounds with pPAFAH inh; recombinant pPAFAH, FP-Rh probe fluorescence polarization; inhibition, % at 3.39 µM; hit rate 72% among 2,300;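 active = mean inhibition of the triplicate above the hit cutoff set for the earlier primary screen, cut at about 25% in these data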;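 note: 0% = enzyme with DMSO and 100% = wells lacking pPAFAH enzyme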
An asterisk follows results filed as active; . = no result given; ! = a repeat was not active. An excerpt weighted towards active compounds, which were near 2.3% of everything screened.

SMILES	TCR-CD3 inh	pPAFAH inh	mABHD4 FP	SIAE primary	HTRA1 inh	pPAFAH confirm
Cc1ccc(S(=O)(=O)Nc2ccccc2C(=O)OC(C)C(=O)Nc2ccc3ccccc3c2)cc1[N+](=O)[O-] (stereo not drawn)	5.0	13.2	-29.4	-31.4	-40.0	.
CN(CC(=O)Nc1ccccc1Cl)C(=O)COC(=O)CSc1ccc(F)cc1	-2.9	22.6	-3.0	-2.2	2.5	.
CCOC(=O)C1CN(S(=O)(=O)c2ccc(OC)cc2)c2cc(CC(=O)OC)ccc2O1 (stereo not drawn)	-5.4	-3.9	-7.2	-4.4	-3.0	.
COc1ccc(Cl)cc1C(=O)NNC(=O)c1[nH]c(C)c(C(C)=O)c1C	-6.7	54.4*	-11.6	4.3	-7.7	6.5
Cc1cc(Br)ccc1OCCCN1CCC(C(O)(c2ccccc2)c2ccccc2)CC1	.	.	19.9	-2.2	.	.
O=C(O)c1ccccc1/C=N/Nc1ccc(S(=O)(=O)N2CCCC2)cc1[N+](=O)[O-]	4.5	8.9	2.3	0.8	-2.7	.
O=C(COC(=O)c1ccc2c(c1Cl)C(=O)c1ccccc1C2=O)NC1CC1	-2.2	53.6*	24.4	-2.8	11.1	43.8*
Cc1cccc(C)c1NC(=O)C(c1ccnc2ccccc12)n1c(=O)c(-c2ccccc2)nc2ccccc21 (stereo not drawn)	-2.5	.	-28.0	-18.1	.	.
C/C=C/c1ccc(OCC(=O)O)c(OC)c1	8.1	3.9	3.1	0.7	5.0	.
O=C(Nc1cccc(Br)c1)OC1CC2CC1[C@H]1CCCCN1[C@H]2Cc1ccccc1 (stereo partly drawn)	.	.	-3.0	-2.8	.	.
O=C(CSc1nnc(-c2ccccn2)n1-c1ccccc1)c1ccc(F)cc1	.	.	-3.9	0.7	.	.
O=[N+]([O-])c1ccc(O)c(C=Nc2ccc3c(c2)OCO3)c1	-4.6	1.1	7.4	4.2	9.7	.
Cc1ccc(-c2nnc(NC(=O)COc3ccc(F)cc3Cl)o2)cc1C	.	.	-0.8	-1.4	.	.
CCCCCCCCCCCCN1[C@@H](CC(=O)O)c2cc(C(F)(F)F)ccc2S1(=O)=O	0.6	43.8*	-35.7	-3.5	-51.0	41.4*
Cc1ccc(C)c(NC(=O)CCC(=O)N/N=C/c2cc([N+](=O)[O-])ccc2O)c1	14.7	2.0	3.5	13.5	1.2	.
COc1cc(OC)c(OC)cc1/C=C1\Oc2cc(OCC(=O)N3Cc4ccccc4C[C@H]3C(=O)O)ccc2C1=O	.	37.2*	.	.	-16.3	43.6*
Cc1ccc(S(=O)(=O)N2CCC(O)(c3cccnc3)CC2)cc1	3.1	4.8	-3.2	3.3	8.6	.
Cc1nc(S/C(=C/c2ccc(-c3ccc(Cl)cc3)o2)C(=O)O)n[nH]1	5.0	10.8	7.3	3.9	-4.5	.
N#Cc1ccc(Nc2nc(-c3ccc(O)cc3O)cs2)cc1C(F)(F)F	.	35.2*	.	.	27.2	26.8*
COc1ccc(CNC(=O)CN2C(=O)NC3(CCCCCC3)C2=O)cc1	5.5	61.2*	1.3	-3.0	-0.7	5.3
O=S1(=O)c2ccc(N3CCSCC3)cc2Oc2ccccc2CN1Cc1cn(Cc2cccc(F)c2)nn1	.	.	1.7	-7.3	.	.
O=C(NN=C1CCCCCC1)c1cc2ccccc2cc1O	-1.7	57.7*	22.4	13.8	10.5	11.2
O=C(COC(=O)c1cc2c(s1)CCC2)Nc1ccc(F)cc1	2.1	43.6*	-1.4	-1.3	-6.4	38.0*
Cc1cc(C(=O)OCC(=O)N2CC(=O)Nc3ccccc32)c(C)n1-c1ccc(F)cc1	0.3	37.3*	-5.3	6.7	-14.3	30.3*
COc1ccc(NS(=O)(=O)c2cccc(C(=O)NN=Cc3cc(Br)c(O)c(Br)c3)c2)cc1	6.9	60.6*	0.5	-26.1	23.3	68.6*
SMILES	TCR-CD3 inh	pPAFAH inh	mABHD4 FP	SIAE primary	HTRA1 inh	pPAFAH confirm
O=C(c1ccccc1N1CCOCC1)N1CCCC(Nc2ccc(F)cc2)C1 (stereo not drawn)	6.6	-3.4	3.1	8.9	3.4	.
CCOc1cc(/C=C(\C#N)c2[nH]nc(N)c2C#N)ccc1O	7.9	37.0*	7.2	-16.2	-1.4	15.8
O=S1(=O)C=CCN1Cc1cn(Cc2ccc(F)cc2)nn1	.	.	-0.4	7.0	.	.
OC1c2c(F)cccc2N=C2CCCCN21 (stereo not drawn)	0.7	.	4.0	4.0	.	.
Cc1cc(C(=O)N/N=C2\CC(=O)c3ccccc32)c(C)n1-c1ccc(F)cc1	7.7	42.4*	25.3	10.8	30.0	31.8*
COc1ccc(CNC(=O)COC(=O)CCCOc2ccc(Cl)cc2Cl)cc1	-5.6	34.6*	-16.5	6.5	-10.7	20.4
O=C(COC(=O)c1ccc2c(c1Cl)C(=O)c1ccccc1C2=O)NC1CCCCC1	1.7	52.8*	9.2	-9.7	9.8	49.9*
CCOc1ccc(NC(=O)CSc2nc3[nH]ncc3c(=O)n2-c2ccccc2OC)cc1	-2.0	40.5*	0.2	1.7	-6.6	19.9
COc1cccc(-c2nnc(SCc3cc(C)ccc3C)n2Cc2ccco2)c1	.	.	-14.4	7.6	.	.
O=C(COc1ccccc1)Nc1nc2ccccc2[nH]1	2.9	1.8	-3.6	6.8	-0.4	.
Cc1ccc(C)n1/N=C1/NC(=O)CS1	8.1	39.5*	14.7	5.3	14.5	17.7
O=C(Nc1ccc2c(c1)OCO2)OC1CCC12CCC(c1ccccc1)CC2 (stereo not drawn)	.	.	-25.8	-14.0	.	.
COc1ccccc1NC(=O)NNC(=O)c1ccc2ccccc2c1	-3.8	.	5.8	4.2	-3.7	.
O=C1C[C@@H](c2ccccc2)N=C2N(Cc3ccc4c(c3)OCO4)C/C(=C/c3ccccc3)N12	.	.	-14.7	5.6	.	.
C/C(CCC(=O)O)=N/Nc1ccc([N+](=O)[O-])cc1[N+](=O)[O-]	-4.6	-2.4	7.5	9.5	5.5	.
O=c1cc(-c2ccccc2)nc2c(-c3ccccc3)c(C(F)(F)F)[nH]n12	-5.5	45.1*	-27.6	9.1	.	54.5*
O=C(NCCc1c[nH]c2ccccc12)OCc1cn(-c2ccccc2Cl)nn1	.	.	-3.3	0.0	.	.
O=C(c1c[nH]c2ccc(S(=O)(=O)N3CCOCC3)cc2c1=O)N1CCCC1	4.1	3.3	1.2	12.3	-3.0	.
COC(=O)C1=C(C)N(Cc2ccc(C(F)(F)F)cc2)C(=NCc2ccc(OC)cc2)NC1c1ccccc1 (stereo not drawn)	-0.9	.	28.3	8.7	.	.
CSCCC(NC(=O)c1ccccc1)C(=O)N(C)CC(=O)Nc1ccc(N2CCOCC2)cc1 (stereo not drawn)	-6.2	35.9*	7.4	4.7	1.8	31.6*
CC1(C(=O)NS(=O)(=O)c2ccc(Br)cc2)CCN1C(=O)CCc1cccs1 (stereo not drawn)	1.6	.	5.2	6.4	.	.
O=C(O)CSc1cc(C(=O)c2ccccc2O)cn2c(=O)c3c(-c4ccccc4)csc3nc12	0.1	64.5*	-18.5	-45.5	-79.3	72.2*
O=C(Oc1ccc(-c2ccccc2)cc1)N1CCCCC1	1.4	44.2*	-7.9	1.6	-2.1	80.7*
O=[N+]([O-])c1cccc(NC(=S)Nc2nc(-c3ccccc3Cl)cs2)c1	2.5	38.5*	-6.1	-14.9	-28.6	23.0
Cc1cc(=O)[nH]c(N/N=C/C2=C(N3CCOCC3)C(=C\c3ccc(Cl)cc3)/CC2)n1	7.0	53.9*	18.3	5.1	32.3	46.5*

Screening results: PubChem BioAssay, The Scripps Research Institute Molecular Screening Center
